Measured values published in ChEMBL document CHEMBL5154772, “Biological Investigation of a Water-Soluble Isoginkgetin-Phosphate Analogue, Targeting the Spliceosome with In Vivo Antitumor Activity” (J Med Chem, 2022).
Active and inactive are the calls of the source. No cut-off for these calls is given here.

Legend:
[1] = AUCextra in C57BL/6J mouse at 9.103 mg/kg, ip administered as single dose measured up to 24 hrs; format: ADME, organism-based; conditions: in vivo
In short: (§1)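 Single intraperitoneal dose in male C57BL/6J mice (12 per route). Tail-vein blood was collected under sodium heparin for plasma, with 3 mice sampled at each pair of times: 0.083/2, 0.25/4, 0.5/8 and 1/24 h. F denotes bioavailability.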

[2] = Toxicity in C57BL/6 mouse assessed as change in body weight at 100 mg/kg, ip administered as single dose and measured after 15 days (reference value: 23.5 to 24.2 g); format: organism-based; conditions: in vivo, 360 h, time 15 day
In short: (§2)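 Female C57BL/6 mice given one IP injection of 100 µL, at 50, 100, 250 or 500 mg/kg in sterile PBS, two mice per dose; PBS-injected controls. Behaviour checked right after and at 30 min. Body weight recorded every 2–3 days for 15 days, then liver, spleen and kidneys weighed.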

[3] = Toxicity in C57BL/6 mouse assessed as change in liver weight at 50 mg/kg, ip administered as single dose and measured after 15 days (reference value: 1.2 to 1.3 g); format: organism-based; conditions: in vivo, 360 h, time 15 day; in short: as §2
[4] = Toxicity in C57BL/6 mouse assessed as change in liver weight at 500 mg/kg, ip administered as single dose and measured after 15 days (reference value: 1.2 to 1.3 g); format: organism-based; conditions: in vivo, 360 h, time 15 day; in short: as §2
[5] = Antitumour activity against mouse wild type MCA-205 cells implanted in C57BL/6 mouse assessed as tumor size by measuring cell killing pretreatment at 2.5 mg/kg, iv administered starting from day 7 post inoculation at five days interval upto 17 days relative to control; format: functional; conditions: time <= 17 day
In short: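 Female C57BL/6 mice (6 weeks old) given subcutaneous MCA205 WT fibrosarcoma in the right flank. 2.5 mg/kg given intravenously on days 7, 12 and 17 after inoculation; untreated controls. Tumour area recorded every 3–4 days until ethical endpoints, then tumour size at killing. Groups compared by one-way ANOVA.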

[6] = Metabolic stability in human liver microsomes assessed as parent compound remaining incubated for 45 mins in presence of NADPH by HPLC-MS/MS analysis; format: ADME, Microsome; conditions: read-out: Stability
In short: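 Incubation with mouse or human liver microsomes for 45 min, with or without NADPH. Remaining parent compound was quantified over time by HPLC-MS/MS and expressed as % remaining; intrinsic clearance is given in μL/min/mg protein.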

[7] = Stability in human plasma assessed as compound remaining incubated up to 2 hrs by HPLC-MS/MS analysis; format: ADME, cell-free; conditions: read-out: Stability
In short: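 Incubation in mouse or human plasma for up to 2 h, with compound remaining expressed as a percentage.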

[8] = Plasma protein binding in mouse assessed as unbound fraction at 2 uM by rapid equilibrium dialysis based LC-MS/MS analysis; format: ADME, cell-free
In short: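 Binding was measured at 2 μM in triplicate by rapid equilibrium dialysis (8K MWCO). Quantification was by UPLC-MS/MS on a phenyl column in positive ESI MRM mode (m/z 727>567), with an ammonium formate pH 5 / 1,5-DMHA mobile phase at 50 °C. Both unbound fraction (fu) and % bound are reported.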

[9] = target: Histamine H2 receptor (Homo sapiens) (UniProt P25021); experiment: Antagonist activity at HRH2 (unknown origin) at 10 uM; format: functional; design: scale not given: the % may be the effect or the level left; conditions: filed as antagonist
Histamine H2 receptor (Homo sapiens), sequence (P25021 whole entry): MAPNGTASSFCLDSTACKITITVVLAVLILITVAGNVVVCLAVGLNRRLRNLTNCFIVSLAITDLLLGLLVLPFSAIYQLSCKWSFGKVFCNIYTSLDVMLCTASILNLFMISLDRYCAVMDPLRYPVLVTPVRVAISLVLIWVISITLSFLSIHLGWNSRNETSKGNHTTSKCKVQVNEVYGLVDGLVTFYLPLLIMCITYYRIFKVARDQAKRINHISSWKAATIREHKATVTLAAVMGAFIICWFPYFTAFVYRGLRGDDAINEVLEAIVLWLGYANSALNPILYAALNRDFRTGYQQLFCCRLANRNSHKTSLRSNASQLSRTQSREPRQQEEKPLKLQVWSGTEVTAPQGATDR
In short: (§3)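 Single-concentration safety screen at 10 μM across a 47-target panel. GPCRs were run in antagonist mode and enzymes in inhibitor mode.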

[10] = target: 3',5'-cyclic-AMP phosphodiesterase 4D (Homo sapiens) (UniProt Q08499); experiment: Inhibition of PDE4D2 (unknown origin) at 10 uM; in short: as §3
3',5'-cyclic-AMP phosphodiesterase 4D (Homo sapiens), sequence (Q08499 whole entry): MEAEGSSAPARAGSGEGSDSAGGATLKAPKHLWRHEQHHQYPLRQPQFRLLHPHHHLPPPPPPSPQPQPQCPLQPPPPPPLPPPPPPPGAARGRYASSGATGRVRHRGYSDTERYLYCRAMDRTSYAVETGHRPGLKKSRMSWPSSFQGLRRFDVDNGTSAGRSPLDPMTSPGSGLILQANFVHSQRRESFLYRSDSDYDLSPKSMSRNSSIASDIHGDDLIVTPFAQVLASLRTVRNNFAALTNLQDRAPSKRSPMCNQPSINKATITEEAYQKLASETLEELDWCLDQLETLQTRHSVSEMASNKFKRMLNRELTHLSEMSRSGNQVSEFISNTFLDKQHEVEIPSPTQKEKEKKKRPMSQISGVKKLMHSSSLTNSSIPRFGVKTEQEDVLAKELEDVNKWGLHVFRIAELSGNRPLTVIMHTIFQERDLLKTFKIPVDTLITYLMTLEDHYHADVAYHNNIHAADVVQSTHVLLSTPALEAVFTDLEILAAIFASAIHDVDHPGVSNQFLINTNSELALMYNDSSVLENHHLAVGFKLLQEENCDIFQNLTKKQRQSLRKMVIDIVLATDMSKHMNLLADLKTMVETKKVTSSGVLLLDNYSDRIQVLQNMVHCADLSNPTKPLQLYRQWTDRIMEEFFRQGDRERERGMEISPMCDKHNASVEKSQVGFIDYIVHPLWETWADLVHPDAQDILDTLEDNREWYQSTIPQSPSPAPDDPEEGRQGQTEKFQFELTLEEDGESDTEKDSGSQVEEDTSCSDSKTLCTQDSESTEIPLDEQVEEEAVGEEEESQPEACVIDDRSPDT

[11] = Cmax in C57BL/6J mouse at 0.711 mg/kg, iv administered as single dose measured up to 24 hrs; format: ADME, organism-based; design: time < 24 hrs, dose 0.711 mg/kg, route iv; conditions: in vivo
In short: (§4)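 Single intravenous dose. Mice were male C57BL/6J, 12 per route; tail-vein blood was collected under sodium heparin, with 3 mice sampled at each pair of times (0.083/2, 0.25/4, 0.5/8, 1/24 h). Dogs were male beagles (n=3); jugular blood was collected under K2 EDTA predose and at 0.083, 0.25, 0.5, 1, 2, 4, 6, 8 and 24 h. Plasma was prepared from the samples.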

[12] = Tmax in C57BL/6J mouse at 0.711 mg/kg, iv administered as single dose measured up to 24 hrs; format: ADME, organism-based; conditions: in vivo; in short: as §4
[13] = Tmax in Beagle dog at 26.76 mg/kg, iv administered as single dose measured up to 24 hrs; format: ADME, organism-based, Canis lupus familiaris; conditions: in vivo; in short: as §4
[14] = Half life in C57BL/6J mouse at 9.103 mg/kg, ip administered as single dose measured up to 24 hrs; format: ADME, organism-based; conditions: in vivo; in short: as §1
[15] = MRT(0 to t) in Beagle dog at 26.76 mg/kg, iv administered as single dose measured up to 24 hrs; format: ADME, organism-based, Canis lupus familiaris; conditions: in vivo; in short: as §4
[16] = AUC(0 to t) in C57BL/6J mouse at 0.711 mg/kg, iv administered as single dose measured up to 24 hrs; format: ADME, organism-based; design: dose 0.711 mg/kg, time < 24 hrs, route iv; conditions: in vivo; in short: as §4
[17] = AUCextra in Beagle dog at 26.76 mg/kg, iv administered as single dose measured up to 24 hrs; format: ADME, organism-based, Canis lupus familiaris; conditions: in vivo; in short: as §4
[18] = Toxicity in C57BL/6 mouse assessed as change in body weight at 500 mg/kg, ip administered as single dose and measured after 15 days (reference value: 23.5 to 24.2 g); format: organism-based; conditions: in vivo, 360 h, time 15 day; in short: as §2
[19] = Toxicity in C57BL/6 mouse assessed as change in liver weight at 250 mg/kg, ip administered as single dose and measured after 15 days (reference value: 1.2 to 1.3 g); format: organism-based; conditions: in vivo, 360 h, time 15 day; in short: as §2
[20] = Toxicity in C57BL/6 mouse assessed as change in spleen weight at 100 mg/kg, ip administered as single dose and measured after 15 days (reference value: 0.1 to 0.2 g); format: organism-based; conditions: in vivo, 360 h, time 15 day; in short: as §2
[21] = Toxicity in C57BL/6 mouse assessed as change in spleen weight at 250 mg/kg, ip administered as single dose and measured after 15 days (reference value: […]); format: organism-based; conditions: in vivo, 360 h, time 15 day; in short: as §2
[22] = Toxicity in C57BL/6 mouse assessed as change in kidney weight at 500 mg/kg, ip administered as single dose and measured after 15 days (reference value: 0.3 g); format: organism-based; conditions: in vivo, 360 h, time 15 day; in short: as §2
MCA-205 [23] = experiment: Antitumor activity against mouse wild type MCA-205 cells implanted in C57BL/6 mouse assessed as decrease in tumor growth pretreatment at 2.5 mg/kg,iv administered starting from day 7 post inoculation at five days interval upto 17 days relative to control; format: functional, organism-based; conditions: time <= 17.0 day
In short: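 MCA205 WT fibrosarcoma cells were inoculated subcutaneously into the right flank of female C57BL/6 mice. Dosing was 2.5 mg/kg iv from day 7 post-inoculation, repeated every 5 days until day 17; controls were untreated. Tumor area was recorded every 3–4 days up to ethical limits, and tumor size was measured at killing. Analysis was by one-way ANOVA.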

MCA-205 [24] = experiment: Antitumour activity against mouse wild type MCA-205 cells implanted in C57BL/6 mouse assessed as decrease in tumour growth at 5 mg/kg,IT administered starting from day 7 post inoculation and thrice a week for 2 weeks; format: functional, organism-based
In short: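 MCA205 WT fibrosarcoma cells were inoculated subcutaneously into the right flank of female C57BL/6 mice. Dosing was 5 mg/kg intratumoral, three times per week for two weeks, starting day 7 post-inoculation; controls were untreated. Tumor area was recorded every 3–4 days, and tumor size was measured at killing. Analysis was by one-way ANOVA.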

Structure (SMILES): COc1ccc(-c2cc(=O)c3c(O)cc(OP(=O)([O-])[O-])c(-c4cc(-c5cc(=O)c6c(O)cc(OP(=O)([O-])[O-])cc6o5)ccc4OC)c3o2)cc1.[Na+].[Na+].[Na+].[Na+]
- %AUCextra [1]: 1.3%
- Activity [2]: 19.5 g
- Activity [3]: 1 g
- Activity [4]: 1 g
- Activity [5]: 40%
- remaining at 0.75 h [6]: 60.8%
- remaining at 2 h [7]: 94.1%
- fraction unbound at 2 µM [8]: 0.02
- Activity [9]: 40%
- inhibition [10]: 87.2%
- Cmax [11]: 323 ng/mL
- Tmax [12]: 5 min
- Tmax [13]: 5 min
- half-life [14]: 48 min
- MRT last at 24 h [15]: 228 min
- AUC(0-t) at 24 h [16]: 88.8 ng·h/mL
- %AUCextra [17]: 0.9%
- Activity [18]: 20.4 g
- Activity [19]: 0.9 g
- Activity [20]: 0.1 g
- Activity [21]: 0.1 g
- Activity [22]: 0.2 g
- Activity (MCA-205 [23]): Active
- Activity (MCA-205 [24]): Active
